Here are results for eight molecules from ChEMBL document CHEMBL1795239, “MAO inhibitory activity modulation: 3-Phenylcoumarins versus 3-benzoylcoumarins” (Bioorg Med Chem Lett, 2011).

Bounds are passed on as bounds.

Data set [1] addresses T1, Amine oxidase [flavin-containing] A (Homo sapiens, UniProt P21397).
T1 sequence (P21397 whole entry): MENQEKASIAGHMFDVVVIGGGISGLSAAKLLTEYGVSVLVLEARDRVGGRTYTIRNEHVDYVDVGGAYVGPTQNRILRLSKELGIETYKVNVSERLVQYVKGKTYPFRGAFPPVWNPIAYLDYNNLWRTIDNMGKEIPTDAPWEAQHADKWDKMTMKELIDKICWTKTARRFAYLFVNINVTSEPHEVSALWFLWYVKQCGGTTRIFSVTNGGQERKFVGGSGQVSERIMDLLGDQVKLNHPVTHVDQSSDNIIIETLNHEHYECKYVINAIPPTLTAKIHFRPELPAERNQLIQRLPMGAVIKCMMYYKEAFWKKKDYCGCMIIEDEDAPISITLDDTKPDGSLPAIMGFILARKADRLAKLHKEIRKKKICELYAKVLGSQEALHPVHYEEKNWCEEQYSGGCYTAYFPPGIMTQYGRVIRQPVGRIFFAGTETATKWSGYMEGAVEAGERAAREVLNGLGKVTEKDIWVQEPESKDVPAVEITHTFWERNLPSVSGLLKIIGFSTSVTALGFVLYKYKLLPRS
The data set is described as follows: Inhibition of human recombinant MAO-A using p-tyramine substrate by fluorometric method.

Data set [2] deals with T2, Amine oxidase [flavin-containing] B (Homo sapiens, UniProt P27338).
T2 sequence (P27338 whole entry): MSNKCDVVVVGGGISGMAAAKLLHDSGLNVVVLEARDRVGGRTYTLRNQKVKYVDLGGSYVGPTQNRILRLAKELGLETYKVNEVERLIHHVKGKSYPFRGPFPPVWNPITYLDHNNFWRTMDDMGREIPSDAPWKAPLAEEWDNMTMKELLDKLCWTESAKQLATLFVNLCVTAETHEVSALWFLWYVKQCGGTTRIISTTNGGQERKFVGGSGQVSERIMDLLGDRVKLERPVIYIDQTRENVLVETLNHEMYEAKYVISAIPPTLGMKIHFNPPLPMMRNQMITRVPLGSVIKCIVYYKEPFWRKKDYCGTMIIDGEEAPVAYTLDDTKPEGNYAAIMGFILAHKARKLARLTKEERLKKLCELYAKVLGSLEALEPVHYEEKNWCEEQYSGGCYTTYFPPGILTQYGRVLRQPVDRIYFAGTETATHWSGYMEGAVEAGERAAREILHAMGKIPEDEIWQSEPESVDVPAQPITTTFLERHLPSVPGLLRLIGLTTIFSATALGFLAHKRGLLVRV
The data set is described as follows: Inhibition of human recombinant MAO-B using p-tyramine substrate by fluorometric method.

Data set [3] is filed under the species Homo sapiens. The data set is described as follows: Selectivity index, ratio of IC50 for human recombinant MAO-A to human recombinant MAO-B. A digest of the protocol:
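MAO-B selectivity index is IC50(MAO-A)/IC50(MAO-B). Both IC50s come from the fluorimetric Amplex Red/peroxidase assay with 1 mM p-tyramine, using recombinant hMAO-A and hMAO-B from baculovirus-infected insect cells.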

The target in data set [4] is T1, Amine oxidase [flavin-containing] A. The data set is described as follows: Inhibition of human recombinant MAO-A using p-tyramine substrate at 100 uM by fluorometric method. The method in brief:
(§1)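 Recombinant human MAO-A or MAO-B expressed in baculovirus-infected BTI insect cells. Enzyme amounts set so both isoforms give the same rate, 165 pmol p-tyramine/min. Assay run in 0.05 M sodium phosphate pH 7.4 at 37 °C with compounds at several concentrations, 200 Amplex Red, 1 U/mL horseradish peroxidase and 1 mM p-tyramine. Resorufin fluorescence (ex 545/em 590 nm) read over a linear 15 min window. Vehicle controls run alongside.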

For data set [5], the target named is T2, Amine oxidase [flavin-containing] B. The data set is described as follows: Inhibition of human recombinant MAO-B using p-tyramine substrate at 100 uM by fluorometric method. The conditions noted are these: for inhibition (INH): 100 µM. A digest of the protocol:
as §1

In the case of `O=C(c1ccccc1)c1cc2cc(Br)cc(O)c2oc1=O`, the IC50 (commonly the point on the concentration scale where inhibition reaches its midpoint) in data set [1] came to 46.8 µM; in data set [2], 73.9 µM. Moreover, the Ratio IC50 in data set [3] was 0.63.
On the same counts, the results for `O=c1oc2c(O)cc(Br)cc2cc1-c1ccc(O)cc1` are 20.7 µM, 16.9 µM and 1.2.
As for `COc1cc(Br)cc2cc(C(=O)c3ccccc3)c(=O)oc12`, the “inhibition (INH)” value in data set [4] and in data set [5] was “Not Active” each time.
On to `COc1ccc(-c2cc3cc(Br)cc(OC)c3oc2=O)cc1`, for which, in data set [4], the “inhibition (INH)” value is recorded as “Not Active”. In addition, in data set [2], the IC50 was found to be 0.00135 µM. Moreover, the Ratio IC50 in data set [3] is greater than 74100.
Regarding `COc1ccc(C(=O)c2cc3cc(Br)cc(OC)c3oc2=O)cc1`, the “inhibition (INH)” value in data set [4] and in data set [5] was “Not Active” each time.
Take `O=C(c1ccc(O)cc1)c1cc2cc(Br)cc(O)c2oc1=O`: in data set [1], the IC50 came to 19.2 µM. Moreover, the Ratio IC50 in data set [3] was 0.19. The inhibition (commonly how much of the control response was suppressed) at 100 µM in data set [5] came to 45%.
For the molecule `COc1cc(Br)cc2cc(-c3ccccc3)c(=O)oc12`, in data set [4], the “inhibition (INH)” value was “Not Active”. Moreover, the IC50 in data set [2] is 0.0835 µM. Further, in data set [3], the Ratio IC50 was greater than 1200.
The matching figures for `O=c1oc2c(O)cc(Br)cc2cc1-c1ccccc1`: “Not Active”, 30.9 µM and greater than 3.2.
